Results collected from several papers.
Each line is one published result; the experiments were not run side by side.
Effect on: cell growth or viability

C[C@H](Nc1ccc2c(c1)OCCn1cc(N3C(=O)OC[C@H]3C(F)F)nc1-2)C(N)=O  EC50 (MFM-223; ATP luminescence; 5 days): 1390 nM
O=C1Nc2ccccc2C1=Nc1ccccc1Br  IC50 (L02; MTT; 48 h): 31400 nM
C[C@H](Oc1nccc(-c2noc3c2CCC[C@@]32CCCc3sc(N)c(C#N)c32)n1)[C@@H]1CCCN1C  EC50 (BaF3; 72 h): 42 nM
Cc1ccc(CN2C(=O)C(=Nc3c(C(C)C)cccc3C(C)C)c3ccccc32)cc1  IC50 (L02; MTT; 48 h): 177000 nM
C[C@H]1CNCCN1c1nccc(-c2noc([C@@]3(C)CCCc4sc(N)c(C#N)c43)n2)n1  EC50 (BaF3; 72 h): 1580 nM
Cc1ncsc1-c1ccc(CNC(=O)[C@@H]2C[C@@H](O)CN2C(=O)[C@@H](NC(=O)COCCOCCOCCNC(=O)C[C@@H]2N=C(c3ccc(Cl)cc3)c3c(sc(C)c3C)-n3c(C)nnc32)C(C)(C)C)cc1  IC90 (HCC1806; MTT; 6 days): 810 nM
Cc1ccc(CN2C(=O)C(=Nc3cccc(C)c3)c3ccccc32)cc1  IC50 (L02; MTT; 48 h): 10300 nM
C[C@H]1CN(C)CCN1c1nccc(-c2noc3c2CCC[C@@]32CCCc3sc(N)c(C#N)c32)n1  EC50 (BaF3; 72 h): 479 nM
Cc1nc(Nc2ncc(C(=O)Nc3c(C)cccc3Cl)s2)cc(N2CC[C@H](O)C2)n1  inhibition (REH; ATP luminescence; 10 µM; 72 h): 32%
